From paper PMC4317570 (Cell metabolism, 2015)

Legend:
[1] = biological target: T1, RORγ (Mus musculus, UniProt P51450); assay: RORγ reporter assay in mammalian cells; type: cell-based; conditions: mammalian cells (HEK293T)
T1 sequence (P51450 267-516 limits assumed): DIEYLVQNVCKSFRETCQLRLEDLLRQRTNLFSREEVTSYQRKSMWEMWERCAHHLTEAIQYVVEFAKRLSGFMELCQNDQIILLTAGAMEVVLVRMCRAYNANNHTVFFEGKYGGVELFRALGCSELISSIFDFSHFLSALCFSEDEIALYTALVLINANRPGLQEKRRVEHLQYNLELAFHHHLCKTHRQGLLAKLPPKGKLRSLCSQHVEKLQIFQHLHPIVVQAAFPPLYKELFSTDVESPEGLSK
Procedure, shortened: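 HEK293T cells are co-transfected with a RORγ-gal4 fusion plus a GAL4 UAS firefly luciferase reporter (luc2p) and exposed to test compound. Luciferase activity is the read-out. Data are averages of technical triplicates ± standard deviation, representative of n=6 experiments. Statistics use two-tailed unpaired Student's t-test on aggregated experiments.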

[2] = system: RORγ LBD; assay: Competition binding with fluorescein-labeled 25-hydroxycholesterol; conditions: recombinant RORγ
[3] = system: RORγ LBD; assay: Fluorescein-NCOA2 coactivator peptide recruitment, fluorescence polarization; type: biochemical; conditions: fluoresceinated NCOA2 peptide, holo vs apo receptor
[4] = system: RORγ LBD; assay: CD thermal denaturation of RORγ LBD, apo vs holo; type: binding; conditions: holo vs apo receptor
[5] = biological target: RORγ (Mus musculus, UniProt P51450); assay: RORγ-gal4/UAS luciferase reporter in insect cells grown in sterol-free CDM; type: cell-based
Procedure, shortened: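 Drosophila Kc167 cells are kept in continuous culture in lipid-free chemically defined medium: 40% Grace's medium, 10% Murashige–Skoog micronutrients, 1% NEAS, 1 mM pyruvate, 2% ITS-A and 1% Pluronic F-68. Cells are transiently transfected with RORγ-gal4 plus a UAS luc2p firefly luciferase reporter (minimal hsp70 promoter), then treated with test compound. EC50 is derived from reporter activity. Each compound is tested at least twice in technical triplicates ± standard deviation.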

[6] = system: RORγ reporter activity in U937ROR cells; type: cell-based; conditions: media supplemented with exogenous cholesterol
[7] = system: Sc4mol-/- naïve CD4+ T cells; assay: Th17 cell polarization of RORγt-cre Sc4mol-/- naïve CD4+ T cells; type: cell-based, mouse
[8] = system: RORγ reporter activity in SXLT cells; assay: Full length RORγ reporter; type: cell-based; conditions: media supplemented with compound, Fdft1-/- SXLT cells
Procedure, shortened: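 Fdft1−/− SXLT cells are transfected with a full-length RORγ construct driving a firefly luciferase reporter from an endogenous Il-23r enhancer element. Test compound is added to the medium, and luciferase activity is read. Data are technical triplicates ± standard deviation, representative of n=4 experiments. Comparison is by two-tailed unpaired Student's t-test on aggregated experiments.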

`CC(C)=CCCC(C)C1CCC2(C)C3=CCC4C(C)(CO)C(O)CCC4(C)C3CCC12C` (stereo not drawn) [4α–hydroxymethyl,4β,14α-dimethyl-cholesta-7,24-dien-3-ol] was tested, and the “RORγ reporter activity in mammalian cells” value [1] was “no activity”.
`CC(C)=CCC[C@@H](C)[C@H]1CC=C2C3=C(CC[C@@]21C)[C@@]1(C)CCC(O)C(C)(C)C1CC3` (stereo partly drawn) [FF-MAS, 4α,4β-dimethyl-cholesta-8,14,24-trien-3-ol, reference compound] was tested, and the “RORγ reporter activity in mammalian cells” value [1] was “weak agonist”.
In the case of `CC(C)=CCC[C@@H](C)[C@H]1CC[C@H]2C3=C(CC[C@]12C)[C@@]1(C)CCC(O)C(C)(C)C1CC3` (stereo partly drawn) [T-MAS, 4α,4β-dimethyl-cholesta-8,24-dien-3-ol], the “Binding to RORγ” value [2] is reported as “bind very weakly if at all”.
`CC(C)CCC[C@@H](C)[C@H]1CC[C@H]2C3=CCC4[C@H](C(=O)O)[C@@H](O)CC[C@]4(C)[C@H]3CC[C@]12C` (stereo partly drawn) [4ACD7, 4α-carboxy-cholest-7-en-3β-ol] was tested, and the “Co-activator peptide recruitment to RORγ” value [3] was “promote the recruitment” and the “Thermal stability of the RORγ LBD” value [4] was “increase stability”.
`CC(C)=CCC[C@@H](C)[C@H]1CC[C@@]2(C)C3=C(CC[C@]12C)[C@@]1(C)CC[C@H](O)C(C)(C)[C@@H]1CC3` [lanosterol, 14α,4α,4β-trimethyl-cholesta-8,24-dien-3-ol] was tested, and the “RORγ reporter activity in insect cells” value ([5]; higher concentrations) was “significant RORγ reporter activity” and the “RORγ reporter activity in insect cells” value ([5]; physiological concentrations (1 μM)) was “little to no activity”.
In the case of `CC[C@H](C)C(=O)O[C@H]1C[C@@H](C)C=C2C=C[C@H](C)[C@H](CC[C@@H]3C[C@@H](O)CC(=O)O3)[C@H]21` [lovastatin], the “RORγ reporter activity in U937ROR cells” value [6] is reported as “inhibited in a dose dependent fashion”.
In the case of `C=CCN(C)CCCCCCOc1ccc(C(=O)c2ccc(Br)cc2)c(F)c1.O=C(O)/C=C/C(=O)O` [Ro 48-8071 fumarate], the “RORγ reporter activity in U937ROR cells” value [6] is reported as “inhibited in a dose dependent fashion”.
In the case of `CC(C)=CCC[C@@H](C)[C@H]1CC[C@@]2(C)C3=CCC4[C@](C)(C=O)C(O)CC[C@]4(C)[C@H]3CC[C@]12C` (stereo partly drawn) [4α–formyl,4β,14α-dimethyl-cholesta-7,24-dien-3-ol], the “RORγ reporter activity in mammalian cells” value [1] is reported as “no activity” and the EC50 [5] is reported as 150 to 500 nM.
`CC(C)=CCC[C@@H](C)[C@H]1CC[C@H]2C3=C(CC[C@]12C)[C@@]1(C)CCC(O)[C@@](C)(C(=O)O)C1CC3` (stereo partly drawn) [4ACD8, 4α–carboxy, 4β-methyl-cholesta-8,24-dien-3-ol] was tested, and the “RORγ reporter activity in mammalian cells” value [1] was “specific agonist activity”, the “Th17 cell differentiation in Sc4mol-/- naïve CD4+ T cells” value ([7]; 1 μM added to media) was “rescues Th17 cell differentiation” and the “Co-activator peptide recruitment to RORγ” value [3] was “promoted co-activator peptide recruitment”. For the same compound, the “Thermal stability of the RORγ LBD” value [4] was “increased the thermal stability”.
With `CC(C)=CCC/C(C)=C/CC/C(C)=C/CC/C=C(\C)CC/C=C(\C)CCC=C(C)C` [squalene] the “Rescue of full length RORγ reporter activity in SXLT cells” value [8] was “partially rescue”.
With `CC(C)CCC[C@@H](C)[C@H]1CC[C@H]2[C@@H]3CC=C4C[C@@H](O)CC[C@]4(C)[C@H]3CC[C@]12C` [cholesterol, reference compound] the “Th17 polarization defect of Sc4mol-/- T cells” value ([7]; supplementation of media) was “could not be alleviated”.
